Shown are actives, neighbours in structure and some others; about 3% of the full set was active somewhere.
Rad51 HR inh: Rad51 (human) homologous recombination inhibition | 0.085% of 200,000 active | hRad51 DNA strand exchange, fluorescence dequenching | inhibition, % at 10 µM;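 active = inhibition above 40% at the single screening dose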
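System: human Rad51 nucleoprotein filaments preassembled on unlabelled ssDNA. Reagent: labelled 47-mer dsDNA for strand exchange. Schedule: 30-min compound preincubation and 15-min exchange, both room temperature. Measured by: FRET fluorescence dequenching, excitation 485 nm, emission 520 nm. Read-out: Fluorescence-based percent inhibition, control- and blank-normalised. Benchmarks: plate controls and plate blanks.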
ROMK mod: modulators of human ROMK potassium channel; 2% of 130,000 active; Tet-inducible ROMK, thallium flux fluorescence; actives lie on both sides; B-score at 10 µM; AID 1918;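 active = signal ratio slope over the read window, or its plate-corrected B-score, at least 3 SD from the plate mean, either direction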;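 note: B-score of the F/F0 ratio slope over 7 to 12 s after thallium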
KCC2 mod: modulators of human KCC2 chloride dependent transport; B-score of Tl+ flux slope (higher = more flux/activation; lower = inhibition) at 10 µM; Q9H2X9; KCC2 cells, thallium flux FluoZin-2 fluorescence; 2.2% of 190,000 active;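 active = thallium flux slope and its plate-corrected score both differing from the plate sample mean at a set confidence after two filtering rounds, in either direction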;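 note: slope of fluorescence scaled to starting intensity during 10 to 20 s after thallium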
PKD1 inh: blocks activity of human protein kinase D1. inhibition, % (no concentration beside the values). AID 797. 0.056% of 200,000 active. Q15139. PKD1 kinase fluorescence polarization assay; in the data active = inhibition above about 50%
Target sequence (Q15139 whole entry, looked up): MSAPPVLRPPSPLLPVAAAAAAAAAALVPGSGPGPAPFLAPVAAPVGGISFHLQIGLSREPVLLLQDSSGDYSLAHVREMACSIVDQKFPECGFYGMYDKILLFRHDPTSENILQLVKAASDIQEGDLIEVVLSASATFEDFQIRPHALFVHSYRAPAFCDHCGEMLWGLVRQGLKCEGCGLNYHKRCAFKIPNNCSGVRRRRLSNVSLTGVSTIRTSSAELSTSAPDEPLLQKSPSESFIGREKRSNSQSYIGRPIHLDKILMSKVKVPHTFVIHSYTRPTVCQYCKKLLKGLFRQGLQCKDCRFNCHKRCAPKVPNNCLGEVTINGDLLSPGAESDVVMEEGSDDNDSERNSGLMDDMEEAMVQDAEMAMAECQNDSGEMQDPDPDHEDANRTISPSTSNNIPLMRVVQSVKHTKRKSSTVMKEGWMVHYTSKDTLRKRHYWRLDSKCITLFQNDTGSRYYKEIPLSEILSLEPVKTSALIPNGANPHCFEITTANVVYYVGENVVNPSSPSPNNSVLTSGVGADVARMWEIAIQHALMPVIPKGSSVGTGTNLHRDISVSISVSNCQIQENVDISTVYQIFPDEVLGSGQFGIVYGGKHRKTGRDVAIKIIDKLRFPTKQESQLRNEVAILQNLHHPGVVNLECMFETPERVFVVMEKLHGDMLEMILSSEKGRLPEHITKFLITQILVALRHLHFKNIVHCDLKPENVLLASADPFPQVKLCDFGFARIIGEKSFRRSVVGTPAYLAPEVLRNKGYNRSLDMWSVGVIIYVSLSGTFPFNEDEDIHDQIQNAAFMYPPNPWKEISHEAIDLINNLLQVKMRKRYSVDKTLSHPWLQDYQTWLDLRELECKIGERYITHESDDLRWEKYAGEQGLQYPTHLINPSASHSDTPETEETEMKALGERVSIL
KCC2 secondary: KCC2 (human) modulation, secondary assay; shares compounds with KCC2 mod; HEK293-KCC2, thallium flux, FluoZin2 fluorescence; hits give high values; normalised thallium flux (F/F0 slope) at 10 µM; 15% of 3,700 active; AID 1713;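 active = thallium flux slope above the same plate's solvent-only control mean plus 3 SD; inconclusive = the two replicate wells disagree; inactive = no significant difference from solvent-only control wells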
KCC2 bumet counter: thallium flux despite bumetanide block in KCC2 cells, secondary assay 3. shares compounds with KCC2 mod. HEK293-KCC2 + bumetanide/ouabain, thallium flux FluoZin2; hits give high values. normalized thallium flux at 10 µM. 49% of 3,700 active. AID 1714;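 active = thallium entry rate above the same plate's blocked-transporter control wells by more than 3 SD; inconclusive = the two repeat wells disagree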;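 note: raw slope of fluorescence over initial fluorescence between 10 and 20 s after thallium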
KCC2 sec2: KCC2 (human) modulation, second secondary assay; normalized thallium flux at 10 µM; 23% of 3,700 active; shares compounds with KCC2 mod; HEK293-KCC2, thallium flux FluoZin2 fluorescence; actives lie on both sides; F/F0 rise rate, 10–20 s post-thallium;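 active = thallium flux slope more than 3 SD above or below the plate's solvent-only control mean, mostly below; inconclusive = the two repeat wells disagreed; inactive = no significant shift from solvent-only controls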
HEK293 Tl flux: counter-screen for KCC2 modulators: effect in parental HEK293 cells. shares compounds with KCC2 mod. thallium flux FluoZin2, ouabain; baseline-ratio fluorescence slope, 10–20 s after thallium. thallium flux rate (normalised fluorescence) at 10 µM. 46% of 3,700 active. AID 1716;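 active = thallium flux rate significantly above the same plate's solvent-only control wells, beyond their mean plus 3 SD; inconclusive = the two replicate wells gave conflicting results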
KCC2 ouabain: modulates human KCC2 on retest with ouabain; shares compounds with KCC2 mod; HEK293-KCC2, thallium flux FluoZin2 fluorescence; bidirectional: low = inhibitor, high = activator; raw Tl+ flux slope (below DMSO = inhibition, above = activation) at 10 µM; 48% of 3,700 active;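 active = thallium flux slope beyond 3 SD from same-plate DMSO control mean in most replicates, usually higher, sometimes lower; inconclusive = repeat tests gave conflicting results; inactive = no significant difference from controls in most replicates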;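 note: slope of initial-normalized fluorescence between seconds 10 and 20 after thallium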
HEK counter2: counter-screen for KCC2 modulators: effect in parental HEK293 cells; shares compounds with KCC2 mod; thallium flux FluoZin-2 fluorescence slope; thallium flux slope at 10 µM; 33% of 3,700 active;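 active = thallium flux slope above the same plate's solvent-control mean plus 3 SD in both duplicate wells; inconclusive = duplicate wells that disagreed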;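 note: run without ouabain in cells lacking the KCC2 cotransporter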
Of the large screens only hits and unclear results are named; the others gave an inactive call (follow-up assays come after a bar, where shown).

C=C(C)[C@@H]1CC=C(CN2CCC(CCOC)(C(=O)OCC)CC2)CC1	none
Cc1ccc(CNC(=O)CNC(=O)c2c(C)nn(C)c2Cl)cc1	none
CCc1ccc(C2=NN(CCC(=O)NCc3cccs3)C(=O)CC2)cc1	none
COc1ccc(OC)c(NC(=O)CSc2ccc3nnc(-c4cccnc4)n3n2)c1	none
CCc1c(C)[nH]c2ccccc2c1=O	KCC2 mod 7.6 | KCC2 secondary inactive | KCC2 bumet counter inconclusive | KCC2 sec2 inactive | HEK293 Tl flux inactive | KCC2 ouabain inactive | HEK counter2 inactive
O=C(NNS(=O)(=O)c1ccc(F)cc1)C1CC(c2cccnc2)=NO1 (stereo not drawn)	none
O=C(NNC(=O)C12CC3CC(CC(C3)C1)C2)c1ccccn1	KCC2 mod 22.2 (no result: ROMK mod, PKD1 inh) | KCC2 secondary inactive | KCC2 bumet counter 0.0411 | KCC2 sec2 0.0439 | HEK293 Tl flux 0.0275 | KCC2 ouabain 0.0416 | HEK counter2 0.0297
Cc1[nH]nc2c1C(=O)CC(C)(C)C2	none (no result: ROMK mod, KCC2 mod)
CNC(=S)NNC(=O)Cc1ccccc1	none (no result: ROMK mod, KCC2 mod)
Cc1ccc(C)c(S(=O)(=O)N2CCC(c3nc4c(nnn4Cc4ccc(F)cc4)c(=O)[nH]3)CC2)c1	KCC2 mod -4.24 (no result: ROMK mod) | KCC2 secondary inactive | KCC2 bumet counter inactive | KCC2 sec2 inactive | HEK293 Tl flux inactive | KCC2 ouabain 0.0163 | HEK counter2 inactive
CCCCN(C(=S)Nc1cccc(C)c1C)c1c(N)n(CCC)c(=O)[nH]c1=O	none
Cc1[nH]n(C)c(=O)c1[N+](=O)[O-]	none (no result: PKD1 inh)
COc1cc(/C=C(\C#N)C(=O)NCc2ccccc2)ccc1OCc1ccc(C(=O)O)cc1	KCC2 mod -4.14 (no result: Rad51 HR inh, ROMK mod, PKD1 inh) | KCC2 secondary inactive | KCC2 bumet counter 0.00875 | KCC2 sec2 inactive | HEK293 Tl flux inactive | KCC2 ouabain inconclusive | HEK counter2 inactive
CCC(C)(C)C1CCC(=NNC(=S)Nc2cccnc2)CC1 (stereo not drawn)	KCC2 mod 24 | KCC2 secondary inactive | KCC2 bumet counter 0.039 | KCC2 sec2 inactive | HEK293 Tl flux 0.022 | KCC2 ouabain 0.042 | HEK counter2 0.013
CCCCCNC(=O)c1c[nH]c2ccc(S(=O)(=O)N3CCC4(CC3)OCCO4)cc2c1=O	none (no result: Rad51 HR inh)
CCc1ccc(NC(=S)NC(=O)c2c(-c3ccccc3Cl)noc2C)cc1	KCC2 mod 16.4 (no result: PKD1 inh) | KCC2 secondary inactive | KCC2 bumet counter 0.0271 | KCC2 sec2 0.0403 | HEK293 Tl flux 0.0277 | KCC2 ouabain 0.0318 | HEK counter2 0.0171
NC(=O)CC(NC(=O)Cc1ccc(Br)cc1)c1ccc(NCCc2ccc(F)cc2)c([N+](=O)[O-])c1 (stereo not drawn)	KCC2 mod -3 (no result: ROMK mod, PKD1 inh) | KCC2 secondary inactive | KCC2 bumet counter inactive | KCC2 sec2 inconclusive | HEK293 Tl flux inconclusive | KCC2 ouabain inactive | HEK counter2 inactive
CC(=O)Cn1c(N2CCC(Cc3ccccc3)CC2)nc2c1c(=O)[nH]c(=O)n2C	none (no result: ROMK mod)
COc1ccc(-c2nc3ccccc3c(=O)n2CCOc2cc(C)ccc2C)cc1	none
O=C(OCC#Cc1c(COC(=O)c2ccccc2)nnn1Cc1ccccc1)c1ccccc1	KCC2 mod 1.8 (no result: ROMK mod, PKD1 inh) | KCC2 secondary inactive | KCC2 bumet counter inactive | KCC2 sec2 inactive | HEK293 Tl flux inactive | KCC2 ouabain inactive | HEK counter2 inactive
NN1C(=O)NC(c2ccccc2)(c2ccccc2)C1=O	none
COc1ccccc1N(CC(=O)Nc1c(C)n(C)n(-c2ccccc2)c1=O)S(=O)(=O)c1ccc(C)cc1	none (no result: Rad51 HR inh)
O=C1CSC(=S)N1N1C(=O)c2cccc([N+](=O)[O-])c2C1=O	none
CCOc1ccc(CN2CCN(CC(O)Cn3c4ccccc4c4ccccc43)CC2)cc1 (stereo not drawn)	none (no result: Rad51 HR inh)
COc1ccccc1C(=O)NC(=S)N1CCc2ccccc21	KCC2 mod 6.5 (no result: Rad51 HR inh) | KCC2 secondary inactive | KCC2 bumet counter 0.019 | KCC2 sec2 inactive | HEK293 Tl flux 0.0085 | KCC2 ouabain inconclusive | HEK counter2 inactive
COc1ccc(OCC(=O)NC(=S)Nc2ccc3c4c(cccc24)CC3)cc1	KCC2 mod 29 (no result: Rad51 HR inh) | KCC2 secondary inactive | KCC2 bumet counter 0.079 | KCC2 sec2 inactive | HEK293 Tl flux 0.031 | KCC2 ouabain 0.036 | HEK counter2 0.014
CCCCn1c(-c2csc3ccccc23)n[nH]c1=S	KCC2 mod 4.75 (no result: Rad51 HR inh) | KCC2 secondary inactive | KCC2 bumet counter 0.0229 | KCC2 sec2 inconclusive | HEK293 Tl flux 0.0204 | KCC2 ouabain 0.0276 | HEK counter2 0.0227
Cc1[nH]c(=O)c(C(=O)/C=C/c2ccccc2F)c2c1CCCC2	none (no result: Rad51 HR inh)
CC1CCN(c2ccccc2NC(=S)NC(=O)C(C)(C)C)CC1	none
O=C(N/N=C/c1ccc([N+](=O)[O-])s1)c1ccccc1	KCC2 mod 6.4 | KCC2 secondary inactive | KCC2 bumet counter 0.017 | KCC2 sec2 inactive | HEK293 Tl flux inconclusive | KCC2 ouabain 0.028 | HEK counter2 inconclusive
Cn1c(-c2ccccc2)c(CCO)c2ccccc21	none (no result: ROMK mod)
CCCn1c(N2CCC(Cc3ccccc3)CC2)nc2c1c(=O)[nH]c(=O)n2C	none (no result: KCC2 mod) | KCC2 secondary inactive | KCC2 bumet counter inactive | KCC2 sec2 inconclusive | HEK293 Tl flux inconclusive | KCC2 ouabain 0.016 | HEK counter2 inactive
S=C(Nc1ccccn1)Nc1ccccc1Cl	KCC2 mod 5.01 (no result: Rad51 HR inh) | KCC2 secondary inactive | KCC2 bumet counter 0.0138 | KCC2 sec2 inactive | HEK293 Tl flux 0.00821 | KCC2 ouabain inconclusive | HEK counter2 inactive
O=C(N/N=C1\CCCc2ccccc21)c1cccc([N+](=O)[O-])c1	KCC2 mod 4.4 (no result: Rad51 HR inh) | KCC2 secondary inconclusive | KCC2 bumet counter 0.023 | KCC2 sec2 inactive | HEK293 Tl flux 0.012 | KCC2 ouabain inactive | HEK counter2 0.012
COc1cc2c(cc1OC)CN(C(=S)NC(=O)c1ccccc1)CC2	KCC2 mod 23 (no result: ROMK mod) | KCC2 secondary 0.026 | KCC2 bumet counter 0.05 | KCC2 sec2 inconclusive | HEK293 Tl flux 0.031 | KCC2 ouabain 0.033 | HEK counter2 0.032
